# Data: ChEMBL document CHEMBL1142436, “Design and synthesis of 4-substituted indolo[3,2-e][1,2,3]triazolo[1,5-a]pyrimidine derivatives with antitumor activity” (2008)
# What was measured:
# Format in all cases: functional
# CCRF-CEM = experiment: Growth inhibition of human CCRF-CEM cells after 48 hrs
# Summary of the method: (§1)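 NCI ~60-line screen. Cells were grown in RPMI 1640 with 5% FBS and 2 mM L-glutamine and plated at 5000–40000 cells/well. After a 24 h preincubation, five drug concentrations from DMSO stocks were added for 48 h at 37 °C. Cells were TCA-fixed, stained with SRB and read at 515 nm. GI50 was taken from time-zero and control absorbances and reported as pGI50.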
# HL-60 = experiment: Growth inhibition of human HL60 cells after 48 hrs; conditions: HL-60, 48 h; summary of the method: as §1
# K562 = experiment: Growth inhibition of human K562 cells after 48 hrs; conditions: K562, 48 h; summary of the method: as §1
# MOLT-4 = experiment: Growth inhibition of human MOLT4 cells after 48 hrs; conditions: MOLT-4, 48 h; summary of the method: as §1
# [1] = Growth inhibition of human HS578T cells after 48 hrs; conditions: Hs-578T; summary of the method: as §1
# MDA-MB-435 = experiment: Growth inhibition of human MDA-MB435 cells after 48 hrs; conditions: MDA-MB-435, 48 h; summary of the method: as §1
# BT-549 = experiment: Growth inhibition of human BT549 cells after 48 hrs; conditions: BT-549, 48 h; summary of the method: as §1
# T47D = experiment: Growth inhibition of human T47D cells after 48 hrs
# Summary of the method: (§2)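 NCI 60-line screen: cells in RPMI 1640 with 5% FBS and 2 mM L-glutamine, plated at 5000–40000 cells/well, grown 24 h (37 °C, 5% CO₂), then exposed to five 10-fold or ½-log dilutions (DMSO stock) for 48 h. Fixed with TCA (final 10% for adherent cells, 16% for suspension cells), then SRB stained with absorbance at 515 nm. GI50 from percentage growth relative to time-zero and control wells.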
# RPMI-8226 = experiment: Growth inhibition of human RPMI8226 cells after 48 hrs; conditions: RPMI-8226, 48 h; summary of the method: as §1
# SR = experiment: Growth inhibition of human SR cells after 48 hrs; summary of the method: as §2
# A549 = experiment: Growth inhibition of human A549 cells after 48 hrs; conditions: A549, 48 h; summary of the method: as §1
# EKVX = experiment: Growth inhibition of human EKVX cells after 48 hrs; summary of the method: as §1
# HOP-62 = experiment: Growth inhibition of human HOP62 cells after 48 hrs; conditions: HOP-62, 48 h; summary of the method: as §1
# HOP-92 = experiment: Growth inhibition of human HOP92 cells after 48 hrs; conditions: HOP-92, 48 h; summary of the method: as §1
# NCI-H226 = experiment: Growth inhibition of human NCI-H226 cells after 48 hrs; conditions: NCI-H226, 48 h; summary of the method: as §1
# NCI-H23 = experiment: Growth inhibition of human NCI-H23 cells after 48 hrs; conditions: Homo sapiens, NCI-H23, 48 h; summary of the method: as §1
# NCI-H322M = experiment: Growth inhibition of human NCI-H322M cells after 48 hrs; summary of the method: as §1
# NCI-H460 [2] = experiment: Growth inhibition of human NCI-H460 cells after 48 hrs; conditions: NCI-H460, 48 h; summary of the method: as §1
# NCI-H522 = experiment: Growth inhibition of human NCI-H522 cells after 48 hrs; conditions: NCI-H522, 48 h; summary of the method: as §1
# COLO 205 = experiment: Growth inhibition of human COLO205 cells after 48 hrs; conditions: COLO 205, 48 h; summary of the method: as §1
# HCC 2998 = experiment: Growth inhibition of human HCC2998 cells after 48 hrs; conditions: HCC 2998, 48 h; summary of the method: as §1
# HCT-116 = experiment: Growth inhibition of human HCT116 cells after 48 hrs; conditions: HCT-116, 48 h; summary of the method: as §1
# HCT-15 = experiment: Growth inhibition of human HCT15 cells after 48 hrs; conditions: HCT-15, 48 h; summary of the method: as §1
# HT-29 = experiment: Growth inhibition of human HT29 cells after 48 hrs; conditions: HT-29, 48 h; summary of the method: as §1
# KM12 = experiment: Growth inhibition of human KM12 cells after 48 hrs; conditions: KM12, 48 h; summary of the method: as §1
# SW-620 = experiment: Growth inhibition of human SW620 cells after 48 hrs; conditions: SW-620, 48 h; summary of the method: as §2
# SF-268 [3] = experiment: Growth inhibition of human SF268 cells after 48 hrs; conditions: SF-268, 48 h; summary of the method: as §1
# SF-295 = experiment: Growth inhibition of human SF295 cells after 48 hrs; conditions: SF-295, 48 h; summary of the method: as §1
# SF-539 = experiment: Growth inhibition of human SF539 cells after 48 hrs; conditions: SF-539, 48 h; summary of the method: as §1
# SNB-19 = experiment: Growth inhibition of human SNB19 cells after 48 hrs; conditions: SNB-19, 48 h; summary of the method: as §2
# SNB-75 = experiment: Growth inhibition of human SNB75 cells after 48 hrs; conditions: SNB-75, 48 h; summary of the method: as §2
# U-251 = experiment: Growth inhibition of human U251 cells after 48 hrs; conditions: U-251, 48 h; summary of the method: as §2
# LOX IMVI = experiment: Growth inhibition of human LOXIMVI cells after 48 hrs; summary of the method: as §1
# Malme-3M = experiment: Growth inhibition of human MALME3M cells after 48 hrs; summary of the method: as §1
# M14 = experiment: Growth inhibition of human M14 cells after 48 hrs; conditions: M14, 48 h; summary of the method: as §1
# SK-MEL-2 = experiment: Growth inhibition of human SK-MEL2 cells after 48 hrs; conditions: SK-MEL-2, 48 h; summary of the method: as §1
# SK-MEL-28 = experiment: Growth inhibition of human SK-MEL28 cells after 48 hrs; conditions: SK-MEL-28, 48 h; summary of the method: as §1
# SK-MEL-5 = experiment: Growth inhibition of human SK-MEL5 cells after 48 hrs; conditions: SK-MEL-5, 48 h; summary of the method: as §1
# UACC-257 = experiment: Growth inhibition of human UACC257 cells after 48 hrs; conditions: UACC-257, 48 h; summary of the method: as §2
# UACC-62 = experiment: Growth inhibition of human UACC62 cells after 48 hrs; conditions: UACC-62, 48 h; summary of the method: as §2
# IGROV-1 = experiment: Growth inhibition of human IGROV1 cells after 48 hrs; conditions: IGROV-1, 48 h; summary of the method: as §1
# OVCAR-3 = experiment: Growth inhibition of human OVCAR-3 cells after 48 hrs; conditions: OVCAR-3, 48 h; summary of the method: as §1
# OVCAR-4 = experiment: Growth inhibition of human OVCAR4 cells after 48 hrs; conditions: OVCAR-4, 48 h; summary of the method: as §1
# OVCAR-5 = experiment: Growth inhibition of human OVCAR5 cells after 48 hrs; conditions: OVCAR-5, 48 h; summary of the method: as §1
# OVCAR-8 = experiment: Growth inhibition of human OVCAR8 cells after 48 hrs; conditions: OVCAR-8, 48 h; summary of the method: as §1
# SK-OV-3 = experiment: Growth inhibition of human SKOV3 cells after 48 hrs; conditions: SK-OV-3, 48 h; summary of the method: as §2
# 786-0 = experiment: Growth inhibition of human 786-0 cells after 48 hrs; conditions: 786-0, 48 h; summary of the method: as §1
# A498 = experiment: Growth inhibition of human A498 cells after 48 hrs; conditions: A498, 48 h; summary of the method: as §1
# ACHN = experiment: Growth inhibition of human ACHN cells after 48 hrs; summary of the method: as §1
# CAKI-1 = experiment: Growth inhibition of human CAKI1 cells after 48 hrs; conditions: CAKI-1, 48 h; summary of the method: as §1
# RXF 393 = experiment: Growth inhibition of human RXF393 cells after 48 hrs; conditions: RXF 393, 48 h; summary of the method: as §1
# SN12C = experiment: Growth inhibition of human SN12C cells after 48 hrs; summary of the method: as §2
# TK-10 = experiment: Growth inhibition of human TK10 cells after 48 hrs; conditions: TK-10, 48 h; summary of the method: as §2
# UO-31 = experiment: Growth inhibition of human UO31 cells after 48 hrs; conditions: UO-31, 48 h; summary of the method: as §2
# PC-3 = experiment: Growth inhibition of human PC3 cells after 48 hrs; conditions: PC-3, 48 h; summary of the method: as §1
# DU-145 = experiment: Growth inhibition of human DU145 cells after 48 hrs; conditions: DU-145, 48 h; summary of the method: as §1
# MCF7 [4] = experiment: Growth inhibition of human MCF7 cells after 48 hrs; conditions: MCF7, 48 h; summary of the method: as §1
# NCI/ADR-RES = experiment: Growth inhibition of human NCI/ADR-RES cells after 48 hrs; summary of the method: as §1
# MDA-MB-231 = experiment: Growth inhibition of human MDA-MB-231 cells after 48 hrs; conditions: MDA-MB-231, 48 h; summary of the method: as §1
# MCF7 [5] = experiment: Antitumor activity against human MCF7 cells at 0.1 mM after 48 hrs
# Summary of the method: (§3)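 Prescreen run under the NCI Developmental Therapeutic Program. Agents were tested at a single concentration of 10^-4 M against a three-line panel (MCF7, NCI-H460, SF-268).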
# NCI-H460 [6] = experiment: Antitumor activity against human NCI-H460 cells at 0.1 mM after 48 hrs; summary of the method: as §3
# SF-268 [7] = experiment: Antitumor activity against human SF268 cells at 0.1 mM after 48 hrs; summary of the method: as §3
smiles,measurement,setting,value
COC(=O)C(Cc1c[nH]cn1)NC(=O)CNC(=O)CCCn1c(=O)c2c3ccccc3n(C)c2n2nnc(-c3ccccc3)c12 (stereo not given),GI50,CCRF-CEM,> 100 µM
same,GI50,HL-60,> 100 µM
same,GI50,K562,> 100 µM
same,GI50,MOLT-4,> 100 µM
same,GI50,[1],> 100 µM
same,GI50,MDA-MB-435,> 100 µM
same,GI50,BT-549,> 100 µM
same,GI50,T47D,> 100 µM
same,GI50,RPMI-8226,> 100 µM
same,GI50,SR,> 100 µM
same,GI50,A549,> 100 µM
same,GI50,EKVX,> 100 µM
same,GI50,HOP-62,> 100 µM
same,GI50,HOP-92,> 100 µM
same,GI50,NCI-H226,> 100 µM
same,GI50,NCI-H23,> 100 µM
same,GI50,NCI-H322M,> 100 µM
same,GI50,NCI-H460 [2],> 100 µM
same,GI50,NCI-H522,> 100 µM
same,GI50,COLO 205,> 100 µM
same,GI50,HCC 2998,> 100 µM
same,GI50,HCT-116,> 100 µM
same,GI50,HCT-15,> 100 µM
same,GI50,HT-29,> 100 µM
same,GI50,KM12,> 100 µM
same,GI50,SW-620,> 100 µM
same,GI50,SF-268 [3],> 100 µM
same,GI50,SF-295,> 100 µM
same,GI50,SF-539,> 100 µM
same,GI50,SNB-19,> 100 µM
same,GI50,SNB-75,> 100 µM
same,GI50,U-251,> 100 µM
same,GI50,LOX IMVI,> 100 µM
same,GI50,Malme-3M,> 100 µM
same,GI50,M14,> 100 µM
same,GI50,SK-MEL-2,> 100 µM
same,GI50,SK-MEL-28,> 100 µM
same,GI50,SK-MEL-5,> 100 µM
same,GI50,UACC-257,> 100 µM
same,GI50,UACC-62,> 100 µM
same,GI50,IGROV-1,72.4 µM
same,GI50,OVCAR-3,> 100 µM
same,GI50,OVCAR-4,> 100 µM
same,GI50,OVCAR-5,> 100 µM
same,GI50,OVCAR-8,> 100 µM
same,GI50,SK-OV-3,> 100 µM
same,GI50,786-0,> 100 µM
same,GI50,A498,> 100 µM
same,GI50,ACHN,> 100 µM
same,GI50,CAKI-1,> 100 µM
same,GI50,RXF 393,> 100 µM
same,GI50,SN12C,> 100 µM
same,GI50,TK-10,> 100 µM
same,GI50,UO-31,> 100 µM
same,GI50,PC-3,30.2 µM
same,GI50,DU-145,> 100 µM
same,GI50,MCF7 [4],> 100 µM
same,GI50,NCI/ADR-RES,> 100 µM
same,GI50,MDA-MB-231,> 100 µM
Cn1c2ccccc2c2c(=O)n(CCCC(=O)O)c3c(-c4ccccc4)nnn3c21,Activity,MCF7 [5],80%
same,Activity,NCI-H460 [6],95%
same,Activity,SF-268 [7],87%
CCOC(=O)CCCn1c(=O)c2c3ccccc3n(C)c2n2nnc(-c3ccccc3)c12,Activity,MCF7 [5],114%
same,Activity,NCI-H460 [6],95%
same,Activity,SF-268 [7],110%
